Test results: ChEMBL document CHEMBL4304801, “ω-Hydroxy isoprenoid bisphosphonates as linkable GGDPS inhibitors” (Bioorg Med Chem Lett, 2019)
Calls of active or inactive are those of the source. The calls are words filed in the database; no cut-off is given here.

What was measured:
[1] = target: T1, Farnesyl pyrophosphate synthase (Homo sapiens, UniProt P14324); test: Inhibition of FDPS (unknown origin) using [14C] IPP and GPP as substrate preincubated for 10 mins followed by substrate addition and measured after 30 min by scintillation counting method
T1 sequence (P14324 whole entry): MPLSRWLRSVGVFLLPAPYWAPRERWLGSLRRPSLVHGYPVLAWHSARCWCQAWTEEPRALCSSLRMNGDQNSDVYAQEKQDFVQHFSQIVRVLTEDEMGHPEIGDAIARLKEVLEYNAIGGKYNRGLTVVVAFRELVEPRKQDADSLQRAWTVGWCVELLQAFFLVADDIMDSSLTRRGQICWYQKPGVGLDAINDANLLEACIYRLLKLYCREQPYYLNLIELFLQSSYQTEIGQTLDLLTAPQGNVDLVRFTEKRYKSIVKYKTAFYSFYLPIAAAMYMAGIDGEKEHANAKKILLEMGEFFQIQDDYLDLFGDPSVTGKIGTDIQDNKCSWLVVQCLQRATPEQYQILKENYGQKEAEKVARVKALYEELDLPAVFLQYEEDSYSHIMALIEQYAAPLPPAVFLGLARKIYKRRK
In short: (§1)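 Recombinant enzyme donated by outside labs, assayed by a previously described method; each concentration run in duplicate over multiple concentrations, three independent experiments.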

Homo sapiens = organism: Homo sapiens; test: Selectivity ratio of IC50 for FDPS (unknown origin) to IC50 for GGDPS (unknown origin)
[2] = target: T2, Geranylgeranyl pyrophosphate synthase (Homo sapiens) (UniProt O95749); test: Inhibition of GGPPs in human RPMI8226 cells assessed as disruption of Rab geranylgeranylation by ELISA; type: cell-based
T2 sequence (whole entry): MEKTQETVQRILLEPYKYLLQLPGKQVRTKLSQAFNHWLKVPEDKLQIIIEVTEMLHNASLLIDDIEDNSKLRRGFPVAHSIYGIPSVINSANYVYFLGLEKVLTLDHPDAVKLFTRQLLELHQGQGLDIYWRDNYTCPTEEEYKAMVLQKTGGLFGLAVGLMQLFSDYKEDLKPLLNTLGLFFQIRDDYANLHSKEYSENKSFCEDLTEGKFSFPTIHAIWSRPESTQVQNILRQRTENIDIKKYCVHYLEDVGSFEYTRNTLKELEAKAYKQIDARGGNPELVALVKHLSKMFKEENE

[3] = target: T3, Geranylgeranyl pyrophosphate synthase (Homo sapiens, UniProt O95749); test: Inhibition of GGDPS (unknown origin) using [14C] IPP and FPP as substrate preincubated for 10 mins followed by substrate addition and measured after 30 min by scintillation counting method; in short: as §1
T3 sequence (O95749 whole entry): T2 sequence (whole entry)

[4] = target: T2, Geranylgeranyl pyrophosphate synthase (Homo sapiens); test: Inhibition of GGPPs in human RPMI8226 cells assessed as disruption of Rap1a geranylgeranylation measured after 48 hrs by immunoblot analysis; type: cell-based
In short: (§2)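 Whole-cell lysates made in RIPA buffer (0.15 M NaCl, 1% deoxycholate, 0.1% SDS, 1% Triton X-100, 0.05 M Tris HCl) with protease/phosphatase inhibitors; protein by BCA; equal protein run on SDS-PAGE, PVDF transfer, primary antibodies, HRP secondaries, ECL detection of Rap1a with β-tubulin as loading reference.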

[5] = target: T2, Geranylgeranyl pyrophosphate synthase (Homo sapiens); test: Inhibition of GGPPs in human RPMI8226 cells assessed as disruption of Rap1a geranylgeranylation at 1 to 10 uM after 48 hrs by immunoblot analysis; type: cell-based; in short: as §2
[6] = target: T2, Geranylgeranyl pyrophosphate synthase (Homo sapiens); test: Inhibition of GGPPs in human MM1S cells assessed as disruption of Rap1a geranylgeranylation at 1 to 10 uM after 48 hrs by immunoblot analysis; type: cell-based; in short: as §2

Compound | IC50 [1] | Ratio IC50 (Homo sapiens) | MEC [2] | inhibition [2] | IC50 [3] | inhibition [4] | inhibition [5] | inhibition [6]
C/C(=C/CCn1cc(CC(C)(P(=O)(O)O)P(=O)(O)O)nn1)CC/C=C(\C)CO | 81.4 µM | 121 | 0.25 µM | Dose-dependent effect | 0.67 µM | Dose-dependent effect | – | –
CC(=CCn1cc(CC(P(=O)(O)O)P(=O)(O)O)nn1)CC/C=C(\C)CO | 91.2 µM | 8 | 10 µM | Dose-dependent effect | 11.6 µM | Dose-dependent effect | Active | Active
